Data reported in ChEMBL document CHEMBL4673214, “Synthesis and antibacterial bioactivities of cationic deacetyl linezolid amphiphiles” (Eur J Med Chem, 2018).
Converted amounts (≈) assume the structure as drawn. The source made the active and inactive calls. The rule behind the calls is not given here.

What was measured:
Klebsiella pneumoniae [1] = assay: Antibacterial activity against carbapenem-resistant Klebsiella pneumoniae clinical isolate 5 assessed as reduction in bacterial growth incubated for 16 to 20 hrs by CLSI-based broth microdilution method; assay type: functional; conditions: time 16-20 hrs
How it was run: (§1)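 Clinical isolates tested by broth microdilution in cation-adjusted Mueller-Hinton broth. Cultures grown 4-6 h (~10^8 CFU/mL) were diluted to ~10^6 CFU/mL and mixed 1:1 with compound serial dilutions made from 256 down to 0.5 µg/mL (pre-mixing). Plates held at 37 °C for 16-20 h, then read for growth. Each concentration run in duplicate, whole experiment at least twice.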

Klebsiella pneumoniae [2] = assay: Antibacterial activity against carbapenem-resistant Klebsiella pneumoniae clinical isolate 8 assessed as reduction in bacterial growth incubated for 16 to 20 hrs by CLSI-based broth microdilution method; assay type: functional; conditions: time 16-20 hrs; how it was run: as §1
Enterobacteriaceae [3] = assay: Antibacterial activity against NDM1 producing carbapenem-resistant Enterobacteriaceae clinical isolate 9 assessed as reduction in bacterial growth incubated for 16 to 20 hrs by CLSI-based broth microdilution method; assay type: functional; conditions: time 16-20 hrs; how it was run: as §1
Enterobacteriaceae [4] = assay: Antibacterial activity against NDM1 producing carbapenem-resistant Enterobacteriaceae clinical isolate 7 assessed as reduction in bacterial growth incubated for 16 to 20 hrs by CLSI-based broth microdilution method; assay type: functional; conditions: time 16-20 hrs; how it was run: as §1
Klebsiella pneumoniae [5] = assay: Antibacterial activity against carbapenem-resistant Klebsiella pneumoniae clinical isolate 2 assessed as reduction in bacterial growth incubated for 16 to 20 hrs by CLSI-based broth microdilution method; assay type: functional; conditions: time 16-20 hrs; how it was run: as §1
Klebsiella pneumoniae [6] = assay: Antibacterial activity against carbapenem-resistant Klebsiella pneumoniae clinical isolate 7 assessed as reduction in bacterial growth incubated for 16 to 20 hrs by CLSI-based broth microdilution method; assay type: functional; conditions: time 16-20 hrs; how it was run: as §1
Enterobacteriaceae [7] = assay: Antibacterial activity against NDM1 producing carbapenem-resistant Enterobacteriaceae clinical isolate 1 assessed as reduction in bacterial growth incubated for 16 to 20 hrs by CLSI-based broth microdilution method; assay type: functional; conditions: time 16-20 hrs; how it was run: as §1
Staphylococcus aureus [8] = assay: Antibacterial activity against methicillin-resistant Staphylococcus aureus clinical isolate 9 assessed as reduction in bacterial growth incubated for 16 to 20 hrs by CLSI-based broth microdilution method; assay type: functional; conditions: time 16-20 hrs; how it was run: as §1
Cell membrane [9] = assay: Induction of inner membrane permeabilization in Staphylococcus aureus ATCC 29213 at 20 ug/ml measured for 12 mins by propidium iodide staining based fluorescence microscopic analysis; conditions: dose 20.0 µg/ml
How it was run: (§2)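 Mid-log bacteria were washed and resuspended at ~10^8 CFU/mL and preincubated with propidium iodide (10 µM stock) for 30 min (S. aureus) or 40 min (E. coli). Fluorescence (ex 535/em 617 nm) was read on a plate for an 8 min baseline, then every 2 min for 12 min after compound at 20 µg/mL final. Water served as control.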

Klebsiella pneumoniae [10] = assay: Antibacterial activity against carbapenem-resistant Klebsiella pneumoniae clinical isolate 1 assessed as reduction in bacterial growth incubated for 16 to 20 hrs by CLSI-based broth microdilution method; assay type: functional; conditions: time 16-20 hrs; how it was run: as §1
Staphylococcus aureus [11] = assay: Antibacterial activity against methicillin-resistant Staphylococcus aureus clinical isolate 2 assessed as reduction in bacterial growth incubated for 16 to 20 hrs by CLSI-based broth microdilution method; assay type: functional; conditions: time 16-20 hrs; how it was run: as §1
Klebsiella pneumoniae [12] = assay: Antibacterial activity against carbapenem-resistant Klebsiella pneumoniae clinical isolate 10 assessed as reduction in bacterial growth incubated for 16 to 20 hrs by CLSI-based broth microdilution method; assay type: functional; conditions: time 16-20 hrs; how it was run: as §1
Staphylococcus aureus [13] = assay: Antibacterial activity against methicillin-resistant Staphylococcus aureus clinical isolate 7 assessed as reduction in bacterial growth incubated for 16 to 20 hrs by CLSI-based broth microdilution method; assay type: functional; conditions: time 16-20 hrs; how it was run: as §1
Staphylococcus aureus [14] = assay: Antibacterial activity against methicillin-resistant Staphylococcus aureus clinical isolate 5 assessed as reduction in bacterial growth incubated for 16 to 20 hrs by CLSI-based broth microdilution method; assay type: functional; conditions: time 16-20 hrs; how it was run: as §1
Klebsiella pneumoniae [15] = assay: Antibacterial activity against carbapenem-resistant Klebsiella pneumoniae clinical isolate 6 assessed as reduction in bacterial growth incubated for 16 to 20 hrs by CLSI-based broth microdilution method; assay type: functional; conditions: time 16-20 hrs; how it was run: as §1
Enterococcus faecalis = assay: Antibacterial activity against Enterococcus faecalis ATCC 29212 assessed as reduction in bacterial growth incubated 16 to 20 hrs by CLSI-based broth microdilution method; assay type: functional; conditions: time 16-20 hrs
How it was run: (§3)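 Broth microdilution following CLSI, in cation-adjusted Mueller-Hinton broth. Inoculum from a 4-6 h culture (~10^8 CFU/mL), diluted to ~10^6 CFU/mL. Water stocks were serially diluted in MHB (256 to 0.5 µg/mL) and mixed 1:1 with the inoculum. Plates ran 16-20 h at 37 °C. MIC was read visually. Each concentration was tested in duplicate, and the experiment was repeated at least twice.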

Staphylococcus aureus [16] = assay: Antibacterial activity against methicillin-resistant Staphylococcus aureus clinical isolate 1 assessed as reduction in bacterial growth incubated for 16 to 20 hrs by CLSI-based broth microdilution method; assay type: functional; conditions: time 16-20 hrs; how it was run: as §1
Enterobacteriaceae [17] = assay: Antibacterial activity against NDM1 producing carbapenem-resistant Enterobacteriaceae clinical isolate 10 assessed as reduction in bacterial growth incubated for 16 to 20 hrs by CLSI-based broth microdilution method; assay type: functional; conditions: time 16-20 hrs; how it was run: as §1
Enterobacteriaceae [18] = assay: Antibacterial activity against NDM1 producing carbapenem-resistant Enterobacteriaceae clinical isolate 2 assessed as reduction in bacterial growth incubated for 16 to 20 hrs by CLSI-based broth microdilution method; assay type: functional; conditions: time 16-20 hrs; how it was run: as §1
Staphylococcus aureus [19] = assay: Antibacterial activity against methicillin-resistant Staphylococcus aureus clinical isolate 4 assessed as reduction in bacterial growth incubated for 16 to 20 hrs by CLSI-based broth microdilution method; assay type: functional; conditions: time 16-20 hrs; how it was run: as §1
Escherichia coli = assay: Antibacterial activity against Escherichia coli ATCC 25922 assessed as reduction in bacterial growth incubated 16 to 20 hrs by CLSI-based broth microdilution method; assay type: functional; conditions: time 16-20 hrs; how it was run: as §3
Cell membrane [20] = assay: Induction of cytoplasmic membrane depolarization in Escherichia coli ATCC 25922 at 20 ug/ml measured for 12 mins by DiSC35 dye-based fluorescence assay; assay type: subcellular; conditions: dose 20.0 µg/ml
How it was run: (§4)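 Mid-log bacteria were washed and resuspended at ~10^8 CFU/mL: S. aureus in PBS, E. coli in 5 mM HEPES/5 mM glucose/100 mM KCl (1:1:1). Cells were loaded with diSC35 (10 µM stock) for 30 min (S. aureus) or 40 min (E. coli, plus EDTA). Fluorescence (ex 622/em 670 nm) was read for an 8 min baseline, then every 2 min for 12 min after compound at 20 µg/mL final. Water served as control.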

Cell membrane [21] = assay: Induction of cytoplasmic membrane depolarization in Staphylococcus aureus ATCC 29213 at 20 ug/ml measured for 12 mins by DiSC35 dye-based fluorescence assay; assay type: subcellular; conditions: dose 20.0 µg/ml; how it was run: as §4
Staphylococcus aureus [22] = assay: Antibacterial activity against methicillin-resistant Staphylococcus aureus clinical isolate 8 assessed as reduction in bacterial growth incubated for 16 to 20 hrs by CLSI-based broth microdilution method; assay type: functional; conditions: time 16-20 hrs; how it was run: as §1
Enterobacteriaceae [23] = assay: Antibacterial activity against NDM1 producing carbapenem-resistant Enterobacteriaceae clinical isolate 6 assessed as reduction in bacterial growth incubated for 16 to 20 hrs by CLSI-based broth microdilution method; assay type: functional; conditions: time 16-20 hrs; how it was run: as §1
Klebsiella pneumoniae [24] = assay: Antibacterial activity against carbapenem-resistant Klebsiella pneumoniae clinical isolate 3 assessed as reduction in bacterial growth incubated for 16 to 20 hrs by CLSI-based broth microdilution method; assay type: functional; conditions: time 16-20 hrs; how it was run: as §1
Klebsiella pneumoniae [25] = assay: Antibacterial activity against carbapenem-resistant Klebsiella pneumoniae clinical isolate 4 assessed as reduction in bacterial growth incubated for 16 to 20 hrs by CLSI-based broth microdilution method; assay type: functional; conditions: time 16-20 hrs; how it was run: as §1
Salmonella enterica = assay: Antibacterial activity against Salmonella enterica ATCC 8387 assessed as reduction in bacterial growth incubated for 16 to 20 hrs by CLSI-based broth microdilution method; assay type: functional; conditions: time 16-20 hrs; how it was run: as §3
Cell membrane [26] = assay: Induction of inner membrane permeabilization in Escherichia coli ATCC 25922 at 20 ug/ml measured for 12 mins by propidium iodide staining based fluorescence microscopic analysis; conditions: dose 20.0 µg/ml; how it was run: as §2

SMILES	MIC (Klebsiella pneumoniae [1])	MIC (Klebsiella pneumoniae [2])	MIC (Enterobacteriaceae [3])	MIC (Enterobacteriaceae [4])	MIC (Klebsiella pneumoniae [5])	MIC (Klebsiella pneumoniae [6])	MIC (Enterobacteriaceae [7])	MIC (Staphylococcus aureus [8])	Activity (Cell membrane [9])	MIC (Klebsiella pneumoniae [10])	MIC (Staphylococcus aureus [11])	MIC (Klebsiella pneumoniae [12])	MIC (Staphylococcus aureus [13])	MIC (Staphylococcus aureus [14])	MIC (Klebsiella pneumoniae [15])	MIC (Enterococcus faecalis)	MIC (Staphylococcus aureus [16])	MIC (Enterobacteriaceae [17])	MIC (Enterobacteriaceae [18])	MIC (Staphylococcus aureus [19])	further results
C[C@@H](O)[C@H]1C(=O)N2C(C(=O)O)=C(S[C@@H]3CN[C@H](C(=O)N(C)C)C3)[C@H](C)[C@H]12 [MEROPENEM]	32 µg/mL (≈ 83.4 µM)	32 µg/mL (≈ 83.4 µM)	> 64 µg/mL	64 µg/mL (≈ 167 µM)	> 64 µg/mL	> 64 µg/mL	32 µg/mL (≈ 83.4 µM)	64 µg/mL (≈ 167 µM)	inactive	> 64 µg/mL	64 µg/mL (≈ 167 µM)	64 µg/mL (≈ 167 µM)	64 µg/mL (≈ 167 µM)	64 µg/mL (≈ 167 µM)	> 64 µg/mL	4 µg/mL (≈ 10.4 µM)	64 µg/mL (≈ 167 µM)	> 64 µg/mL	16 µg/mL (≈ 41.7 µM)	32 µg/mL (≈ 83.4 µM)	MIC (Escherichia coli): < 0.125 µg/mL; Activity (Cell membrane [20]): inactive; Activity (Cell membrane [21]): inactive; MIC (Staphylococcus aureus [22]): 64 µg/mL (≈ 167 µM); MIC (Enterobacteriaceae [23]): 2 µg/mL (≈ 5.22 µM); MIC (Klebsiella pneumoniae [24]): 2 µg/mL (≈ 5.22 µM); MIC (Klebsiella pneumoniae [25]): 32 µg/mL (≈ 83.4 µM); MIC (Salmonella enterica): < 0.125 µg/mL; Activity (Cell membrane [26]): inactive
CCCCCCCCCCCN(C[C@H]1CN(c2ccc(N3CCOCC3)c(F)c2)C(=O)O1)C(=O)[C@@H](N)CCCCN.Cl.Cl	16 µg/mL	16 µg/mL	16 µg/mL	16 µg/mL	16 µg/mL	16 µg/mL	> 64 µg/mL	4 µg/mL	Active	16 µg/mL	4 µg/mL	16 µg/mL	2 µg/mL	4 µg/mL	16 µg/mL	4 µg/mL	4 µg/mL	16 µg/mL	> 64 µg/mL	4 µg/mL	MIC (Escherichia coli): 8 µg/mL; Activity (Cell membrane [20]): Active; Activity (Cell membrane [21]): Active; MIC (Staphylococcus aureus [22]): 4 µg/mL; MIC (Enterobacteriaceae [23]): 16 µg/mL; MIC (Klebsiella pneumoniae [24]): 16 µg/mL; MIC (Klebsiella pneumoniae [25]): 16 µg/mL; MIC (Salmonella enterica): 16 µg/mL; Activity (Cell membrane [26]): Active
